Tests used:
Rattus norvegicus [1] = assay: Biodistribution of radioligand [125I]FIDA1 in skin of rat after 2 minutes after an intravenous injection is given (average of 3 rats); type: ADME, organism-based, Zone of skin; conditions: in vivo
How it was run: (§1)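 Male Sprague–Dawley rats (225–300 g) were given 0.2 mL saline containing the radioiodinated ligand (8–10 μCi) into the femoral vein under ether anesthesia. They were killed at set times by cardiac excision. Organs were weighed and γ-counted against diluted aliquots of the injected dose and expressed as % dose/organ. Blood and muscle were taken as 7% and 40% of body weight. Three rats were used per point.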

Rattus norvegicus [2] = assay: Biodistribution of radioligand [125I]FIDA1 in skin of rat after 120 minutes after an intravenous injection is given (average of 3 rats); type: ADME, organism-based, Zone of skin; conditions: in vivo, 2 h; how it was run: as §1
Rattus norvegicus [3] = assay: Biodistribution of radioligand [125I]-FIDA1 in liver of rat after 2 minutes after an intravenous injection is given (average of 3 rats); type: ADME, organism-based; conditions: in vivo; how it was run: as §1
Rattus norvegicus [4] = assay: Biodistribution of radioligand [125I]FIDA1 in blood of rat after 2 minutes after an intravenous injection is given (average of 3 rats); type: ADME, organism-based; conditions: in vivo; how it was run: as §1
Rattus norvegicus [5] = assay: Uptake of radioligand [125I]FIDA1 by cerebellum in rat after 60 minutes after an intravenous injection is given (average of 3 rats); type: ADME, organism-based; conditions: in vivo, 1 h
How it was run: (§2)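 Male Sprague–Dawley rats (225–300 g) under ether anesthesia received radioiodinated tracer (8–10 μCi in 0.2 mL saline) into the femoral vein. They were killed by cardiac excision at set times. Cortex, striatum, hippocampus and cerebellum were dissected, weighed and gamma-counted. Results are % dose/gram against diluted injected dose.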

Rattus norvegicus [6] = assay: Uptake of radioligand [125I]FIDA1 by striatum in rat after 120 minutes after an intravenous injection is given (average of 3 rats); type: ADME, organism-based; conditions: in vivo, 2 h; how it was run: as §2
Rattus norvegicus [7] = assay: Uptake of radioligand [125I]FIDA1 by striatum in rat after 60 minutes after an intravenous injection is given (average of 3 rats); type: ADME, organism-based; conditions: in vivo, 1 h; how it was run: as §2
Rattus norvegicus [8] = assay: Biodistribution of radioligand [125I]FIDA1 in spleen of rat after 120 minutes after an intravenous injection is given (average of 3 rats); type: ADME, organism-based; conditions: in vivo, 2 h; how it was run: as §1
Rattus norvegicus [9] = assay: Biodistribution of radioligand [125I]FIDA1 in brain of rat after 2 minutes after an intravenous injection is given (average of 3 rats); type: ADME, organism-based; conditions: in vivo; how it was run: as §1
Rattus norvegicus [10] = assay: Biodistribution of radioligand [125I]FIDA1 in heart of rat after 60 minutes after an intravenous injection is given (average of 3 rats); type: ADME, organism-based; conditions: in vivo, 1 h; how it was run: as §1
Rattus norvegicus [11] = assay: Biodistribution of radioligand [125I]FIDA1 in lung of rat after 2 minutes after an intravenous injection is given (average of 3 rats); type: ADME, organism-based; conditions: in vivo; how it was run: as §1
Rattus norvegicus [12] = assay: Biodistribution of radioligand [125I]FIDA1 in brain of rat after 120 minutes after an intravenous injection is given (average of 3 rats); type: ADME, organism-based; conditions: in vivo, 2 h; how it was run: as §1
Rattus norvegicus [13] = assay: Biodistribution of radioligand [125I]FIDA1 in lung of rat after 60 minutes after an intravenous injection is given (average of 3 rats); type: ADME, organism-based; conditions: in vivo, 1 h; how it was run: as §1
Rattus norvegicus [14] = assay: Biodistribution of radioligand [125I]FIDA1 in kidney of rat after 120 minutes after an intravenous injection is given (average of 3 rats); type: ADME, organism-based; conditions: in vivo, 2 h; how it was run: as §1
Rattus norvegicus [15] = assay: Biodistribution of radioligand [125I]FIDA1 in blood of rat after 30 minutes after an intravenous injection is given (average of 3 rats); type: ADME, organism-based; conditions: in vivo, 0.5 h; how it was run: as §1
Rattus norvegicus [16] = assay: Biodistribution of radioligand [125I]FIDA1 in liver of rat after 60 minutes after an intravenous injection is given (average of 3 rats); type: ADME, organism-based; conditions: in vivo, 1 h; how it was run: as §1
Rattus norvegicus [17] = assay: Biodistribution of radioligand [125I]FIDA1 in muscle of rat after 60 minutes after an intravenous injection is given (average of 3 rats); type: ADME, organism-based, Muscle tissue; conditions: in vivo, 1 h; how it was run: as §1
Rattus norvegicus [18] = assay: Biodistribution of radioligand [125I]FIDA1 in liver of rat after 120 minutes after an intravenous injection is given (average of 3 rats); type: ADME, organism-based; conditions: in vivo, 2 h; how it was run: as §1
Rattus norvegicus [19] = assay: Biodistribution of radioligand [125I]FIDA1 in spleen of rat after 60 minutes after an intravenous injection is given (average of 3 rats); type: ADME, organism-based; conditions: in vivo, 1 h; how it was run: as §1
Rattus norvegicus [20] = assay: Uptake of radioligand [125I]FIDA1 by cortex in rat after 60 minutes after an intravenous injection is given (average of 3 rats); type: ADME, organism-based; conditions: in vivo, 1 h; how it was run: as §2
Rattus norvegicus [21] = assay: Biodistribution of radioligand [125I]FIDA1 in skin of rat after 60 minutes after an intravenous injection is given (average of 3 rats); type: ADME, organism-based, Zone of skin; conditions: in vivo, 1 h; how it was run: as §1
Rattus norvegicus [22] = assay: Biodistribution of radioligand [125I]FIDA1 in lung of rat after 120 minutes after an intravenous injection is given (average of 3 rats); type: ADME, organism-based; conditions: in vivo, 2 h; how it was run: as §1
Rattus norvegicus [23] = species: Rattus norvegicus; assay: Dissociation constant was determined; type: ADME, organism-based
How it was run: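 Rat striatal membrane homogenate (40–60 μg protein) incubated with 125I-labeled ligand ± competitors in 0.2 mL assay buffer, 15 min at 37 °C with stirring. Filtered on protamine-pretreated (0.2%) GF/B filters, washed with cold 50 mM Tris-HCl pH 7.4, gamma-counted. Nonspecific binding defined with 10 μM (+)-butaclamol. Scatchard and competition data fitted by iterative nonlinear least squares.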

Rattus norvegicus [24] = assay: Biodistribution of radioligand [125I]FIDA1 in spleen of rat after 2 minutes after an intravenous injection is given (average of 3 rats); type: ADME, organism-based; conditions: in vivo; how it was run: as §1
Rattus norvegicus [25] = assay: Biodistribution of radioligand [125I]FIDA1 in kidney of rat after 30 minutes after an intravenous injection is given (average of 3 rats); type: ADME, organism-based; conditions: in vivo, 0.5 h; how it was run: as §1
Rattus norvegicus [26] = assay: Biodistribution of radioligand [125I]-FIDA1 in kidney of rat after 2 minutes after an intravenous injection is given (average of 3 rats); type: ADME, organism-based; conditions: in vivo; how it was run: as §1
Rattus norvegicus [27] = assay: Biodistribution of radioligand [125I]FIDA1 in thyroid of rat after 2 minutes after an intravenous injection is given (average of 3 rats); type: ADME, organism-based, Thyroid gland; conditions: in vivo; how it was run: as §1
Rattus norvegicus [28] = assay: Biodistribution of radioligand [125I]FIDA1 in thyroid of rat after 60 minutes after an intravenous injection is given (average of 3 rats); type: ADME, organism-based, Thyroid gland; conditions: in vivo, 1 h; how it was run: as §1
Rattus norvegicus [29] = assay: Uptake of radioligand [125I]FIDA1 by striatum in rat after 2 minutes after an intravenous injection is given (average of 3 rats); type: ADME, organism-based; conditions: in vivo; how it was run: as §2
Rattus norvegicus [30] = assay: Biodistribution of radioligand [125I]FIDA1 in kidney of rat after 60 minutes after an intravenous injection is given (average of 3 rats); type: ADME, organism-based; conditions: in vivo, 1 h; how it was run: as §1
Rattus norvegicus [31] = assay: Biodistribution of radioligand [125I]FIDA1 in muscle of rat after 2 minutes after an intravenous injection is given (average of 3 rats); type: ADME, organism-based, Muscle tissue; conditions: in vivo; how it was run: as §1
Rattus norvegicus [32] = assay: Biodistribution of radioligand [125I]FIDA1 in brain of rat after 60 minutes after an intravenous injection is given (average of 3 rats); type: ADME, organism-based; conditions: in vivo, 1 h; how it was run: as §1
Rattus norvegicus [33] = assay: Uptake of radioligand [125I]FIDA1 by cortex in rat after 2 minutes after an intravenous injection is given (average of 3 rats); type: ADME, organism-based; conditions: in vivo; how it was run: as §2
Rattus norvegicus [34] = assay: Uptake of radioligand [125I]-FIDA1 by cortex in rat after 120 minutes after an intravenous injection is given (average of 3 rats); type: ADME, organism-based; conditions: in vivo, 2 h; how it was run: as §2
Rattus norvegicus [35] = assay: Uptake of radioligand [125I]FIDA1 by cerebellum in rat after 120 minutes after an intravenous injection is given (average of 3 rats); type: ADME, organism-based; conditions: in vivo, 2 h; how it was run: as §2
Rattus norvegicus [36] = assay: Biodistribution of radioligand [125I]FIDA1 in thyroid of rat after 120 minutes after an intravenous injection is given (average of 3 rats); type: ADME, organism-based, Thyroid gland; conditions: in vivo, 2 h; how it was run: as §1
Rattus norvegicus [37] = assay: Biodistribution of radioligand [125I]-FIDA1 in heart of rat after 120 minutes after an intravenous injection is given (average of 3 rats); type: ADME, organism-based; conditions: in vivo, 2 h; how it was run: as §1

Row | Structure (SMILES) | Dose/organ (Rattus norvegicus [1]) [%] | Dose/organ (Rattus norvegicus [2]) [%] | Dose/organ (Rattus norvegicus [3]) [%] | Dose/organ (Rattus norvegicus [4]) [%] | Dose/g (Rattus norvegicus [5]) [%] | Dose/g (Rattus norvegicus [6]) [%] | Dose/g (Rattus norvegicus [7]) [%] | Dose/organ (Rattus norvegicus [8]) [%] | Dose/organ (Rattus norvegicus [9]) [%] | Dose/organ (Rattus norvegicus [10]) [%] | Dose/organ (Rattus norvegicus [11]) [%] | Dose/organ (Rattus norvegicus [12]) [%] | Dose/organ (Rattus norvegicus [13]) [%] | Dose/organ (Rattus norvegicus [14]) [%] | Dose/organ (Rattus norvegicus [15]) [%] | Dose/organ (Rattus norvegicus [16]) [%] | Dose/organ (Rattus norvegicus [17]) [%] | Dose/organ (Rattus norvegicus [18]) [%] | Dose/organ (Rattus norvegicus [19]) [%] | Dose/g (Rattus norvegicus [20]) [%] | further results
1 | COc1cc(I)cc(C(=O)NC[C@@H]2CCCN2Cc2ccc(F)cc2)c1OC | 6.08 | 5.75 | 19.41 | 2.08 | 0.03 | 0.23 | 0.37 | 0.05 | 0.98 | 0.06 | 7.82 | 0.05 | 0.32 | 0.42 | 0.87 | 10.44 | 4.21 | 5.71 | 0.14 | 0.04 | Dose/organ (Rattus norvegicus [21]): 8.56%; Dose/organ (Rattus norvegicus [22]): 0.15%; Kd (Rattus norvegicus [23]): 0.02 nM; Dose/organ (Rattus norvegicus [24]): 1.19%; Dose/organ (Rattus norvegicus [25]): 2.96%; Dose/organ (Rattus norvegicus [26]): 6.77%; Dose/organ (Rattus norvegicus [27]): 0.07%; Dose/organ (Rattus norvegicus [28]): 0.03%; Dose/g (Rattus norvegicus [29]): 0.59%; Dose/organ (Rattus norvegicus [30]): 1.38%; Dose/organ (Rattus norvegicus [31]): 11.14%; Dose/organ (Rattus norvegicus [32]): 0.1%; Dose/g (Rattus norvegicus [33]): 0.63%; Dose/g (Rattus norvegicus [34]): 0.01%; Dose/g (Rattus norvegicus [35]): 0.01%; Dose/organ (Rattus norvegicus [36]): 0.03%; Dose/organ (Rattus norvegicus [37]): 0.03%
2 | CCN1CCC[C@H]1CNC(=O)c1cc(I)cc(OC)c1OCCF | 8.19 | 0.75 | 20.46 | 3.76 | 0.006 | 0.095 | 0.175 | 0.01 | 0.41 | 0.03 | 6.53 | 0.02 | 0.14 | 0.11 | 1.91 | 7.08 | 1.96 | 2.24 | 0.05 | 0.013 | Dose/organ (Rattus norvegicus [21]): 1.76%; Dose/organ (Rattus norvegicus [22]): 0.04%; Kd (Rattus norvegicus [23]): 0.13 nM; Dose/organ (Rattus norvegicus [24]): 0.7%; Dose/organ (Rattus norvegicus [25]): 1.42%; Dose/organ (Rattus norvegicus [26]): 6.18%; Dose/organ (Rattus norvegicus [27]): 0.07%; Dose/organ (Rattus norvegicus [28]): 0.04%; Dose/g (Rattus norvegicus [29]): 0.3%; Dose/organ (Rattus norvegicus [30]): 0.39%; Dose/organ (Rattus norvegicus [31]): 11.83%; Dose/organ (Rattus norvegicus [32]): 0.05%; Dose/g (Rattus norvegicus [33]): 0.25%; Dose/g (Rattus norvegicus [34]): 0.0014%; Dose/g (Rattus norvegicus [35]): 0.0016%; Dose/organ (Rattus norvegicus [36]): 0.03%; Dose/organ (Rattus norvegicus [37]): 0.01%

From ChEMBL document CHEMBL1126811, “Fluorinated and iodinated dopamine agents: D2 imaging agents for PET and SPECT” (J Med Chem, 1993)
